From ChEMBL document CHEMBL2021854, “2-Aminopyrimidine based 4-aminoquinoline anti-plasmodial agents. Synthesis, biological activity, structure-activity relationship and mode of action studies” (Eur J Med Chem, 2012)

Assays:
HeLa = assay: Cytotoxicity against human HeLa cells assessed as cell viability by colorimetric formazan-based MTS assay
[1] = system: Vesicular stomatitis virus; assay: Antiviral activity against Vesicular stomatitis virus infected in HEL cells assessed as inhibition of virus-induced cytopathogenicity after 4 days; type: functional, organism-based; conditions: 96 h
Method in brief: (§1)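 Confluent HEL or HeLa monolayers infected with 100 CCID50 of virus in the presence of varying compound concentrations.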

[2] = Cytotoxicity against human HEL cells assessed as minimum compound concentration required to causes microscopically detectable alteration of normal cell morphology; type: cell-based
Method in brief: (§2)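 Confluent, non-proliferating cell cultures were exposed to the compounds. The endpoint was the minimum concentration producing a microscopically detectable alteration of normal cell morphology.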

Human betaherpesvirus 5 [3] = assay: Antiviral activity against Cytomegalovirus AD-169 infected in HEL cells assessed as inhibition of virus plaque formation after 4 days; type: functional, organism-based; conditions: Human betaherpesvirus 5, AD169, HEL, 96 h
Human alphaherpesvirus 1 = assay: Antiviral activity against HSV1 KOS infected in HEL cells assessed as inhibition of virus-induced cytopathogenicity after 4 days; type: functional, organism-based; conditions: Human alphaherpesvirus 1, KOS, 96 h; method in brief: as §1
Human alphaherpesvirus 2 = assay: Antiviral activity against HSV2 G infected in HEL cells assessed as inhibition of virus-induced cytopathogenicity after 4 days; type: functional, organism-based; conditions: Human alphaherpesvirus 2, strain G, 96 h
Method in brief: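 Confluent HEL, Vero or HeLa monolayers were inoculated with 100 CCID50 of virus in the presence of varying concentrations of compound. Cytopathicity was scored when it reached completion in untreated, virus-infected control cultures.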

Human betaherpesvirus 5 [4] = assay: Antiviral activity against Human cytomegalovirus Davis infected in HEL cells assessed as inhibition of virus plaque formation after 4 days; type: functional, organism-based; conditions: Human betaherpesvirus 5, Davis, 96 h
[5] = Cytotoxicity against MDCK cells assessed as minimum compound concentration required to causes microscopically detectable alteration of normal cell morphology; type: cell-based, Canis lupus familiaris; conditions: dog; method in brief: as §2
Influenza B virus [6] = assay: Antiviral activity against Influenza B virus infected in MDCK cells assessed as inhibition of virus-induced cytopathogenicity after 4 days by colorimetric formazan-based MTS assay; type: functional, organism-based; conditions: 96 h
Influenza B virus [7] = assay: Antiviral activity against Influenza B virus infected in MDCK cells assessed as reduction visual scoring of virus-induced cytopathogenicity after 4 days; type: functional, organism-based; conditions: 96 h
Method in brief: (§3)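 MDCK monolayers infected with 100 CCID50 of influenza A (H1N1 or H3N2) or influenza B, with varying compound concentrations. Cytopathicity read when untreated infected controls reached complete CPE.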

Influenza A virus [8] = assay: Antiviral activity against Influenza A virus H3N2 infected in MDCK cells assessed as inhibition of virus-induced cytopathogenicity after 4 days by colorimetric formazan-based MTS assay; type: functional, organism-based; conditions: 96 h
Influenza A virus [9] = assay: Antiviral activity against Influenza A virus H3N2 infected in MDCK cells assessed as reduction visual scoring of virus-induced cytopathogenicity after 4 days; type: functional, organism-based; conditions: 96 h; method in brief: as §3
Plasmodium falciparum [10] = assay: Antiplasmodial activity chloroquine-sensitive Plasmodium falciparum 3D7 infected in human A+ erythrocytes assessed as inhibition of [3H]-hypoxanthine incorporation after 24 hrs by scintillation counting; type: functional, organism-based
Plasmodium falciparum [11] = assay: Resistant factor, ratio of IC50 for chloroquine-resistant Plasmodium falciparum K1 to IC50 for chloroquine-sensitive Plasmodium falciparum 3D7; type: functional
Method in brief: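 Resistance factor computed as IC50 against K1 divided by IC50 against 3D7, both from the [3H]hypoxanthine incorporation assay.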

Plasmodium falciparum [12] = assay: Antiplasmodial activity chloroquine-resistant Plasmodium falciparum K1 infected in human A+ erythrocytes assessed as inhibition of [3H]-hypoxanthine incorporation after 24 hrs by scintillation counting; type: functional, organism-based
[13] = Inhibition of beta-hematin formation assessed as Ferriprotoporphyrin IX biomineralisation at 1 mg/ml after 24 hrs; type: functional
Method in brief: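 Hemin chloride (0.5 mg/ml in DMSO) mixed with 0.5 M sodium acetate buffer pH 4.4 and drug or solvent control, incubated 37 °C for 24 h. Pellet washed with DMSO to remove unreacted hemin, dissolved in 0.1 N NaOH, absorbance read at 405 nm; percent inhibition relative to control. Highest concentration tested 1 mg/ml.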

[14] = system: Feline infectious peritonitis virus; assay: Antiviral activity against FIPV infected in cat CRFK cells assessed as inhibition of virus-induced cytopathic effect after 4 days by colorimetric formazan-based MTS assay; type: functional, cell-based; conditions: Alphacoronavirus 1, CRFK, 96 h
[15] = Cytotoxicity against cat CRFK cells assessed as cell viability by colorimetric formazan-based MTS assay; parameters: species or system Felis catus; conditions: CRFK cells
Felid alphaherpesvirus 1 = assay: Antiviral activity against Feline herpesvirus infected in cat CRFK cells assessed as inhibition of virus-induced cytopathic effect after 4 days by colorimetric formazan-based MTS assay; type: functional, organism-based; conditions: Felid alphaherpesvirus 1, CRFK, 96 h

## Nc1ccn(C[C@@H](CO)OCP(=O)(O)O)c(=O)n1 [CIDOFOVIR]
HeLa
  CC50: 50.8 µM
[1]
  EC50: > 250 µM
[2]
  MCC: > 317 µM
Human betaherpesvirus 5 [3]
  EC50: 369 nM
Human alphaherpesvirus 1
  EC50: 900 nM
Human alphaherpesvirus 2
  EC50: 900 nM
Human betaherpesvirus 5 [4]
  EC50: 102 nM

## CC(N)C12CC3CC(CC(C3)C1)C2 (centres undefined) [RIMANTADINE]
[5]
  MCC: > 200 µM
Influenza B virus [6]
  EC50: > 200 µM
Influenza B virus [7]
  EC50: > 200 µM
Influenza A virus [8]
  EC50: > 200 µM
Influenza A virus [9]
  EC50: > 200 µM

## CCOC(=O)c1c(C)nc(Nc2ccccc2Nc2ccnc3cc(Cl)ccc23)nc1-c1ccccc1
Plasmodium falciparum [10]
  IC50: 14800 nM
Plasmodium falciparum [11]
  Ratio IC50: 1.842
Plasmodium falciparum [12]
  IC50: 27.3 µM
[13]
  inhibition: 53%

## CCOC(=O)c1c(C)nc(Nc2ccc(Nc3ccnc4cc(Cl)ccc34)cc2)nc1-c1ccccc1
Plasmodium falciparum [10]
  IC50: 644 nM
Plasmodium falciparum [11]
  Ratio IC50: 9.6
Plasmodium falciparum [12]
  IC50: 6.19 µM
[13]
  inhibition: 100%

## CCOC(=O)c1c(C)nc(NCCCC(C)CNc2ccnc3cc(Cl)ccc23)nc1-c1ccccc1 (centres undefined)
Plasmodium falciparum [10]
  IC50: 287 nM
Plasmodium falciparum [11]
  Ratio IC50: 3
Plasmodium falciparum [12]
  IC50: 0.86 µM

## Nc1nc(O)c2ncn(COC(CO)CO)c2n1 [GANCICLOVIR]
[14]
  EC50: > 100 µM
[15]
  CC50: > 100 µM
HeLa
  CC50: 222 µM
Felid alphaherpesvirus 1
  EC50: 4.1 µM
[1]
  EC50: > 100 µM
[2]
  MCC: > 100 µM
